Measured values reported in ChEMBL document CHEMBL1135816, “6-Aryl-1,4-dihydro-benzo[d][1,3]oxazin- 2-ones: a novel class of potent, selective, and orally active nonsteroidal progesterone receptor antagonists” (J Med Chem, 2002).

Columns and labels:
Androgen receptor = biological target: T1, Androgen receptor (Homo sapiens, UniProt P10275); test: Antagonist activity against the Androgen Receptor (AR)
T1 sequence (P10275 whole entry): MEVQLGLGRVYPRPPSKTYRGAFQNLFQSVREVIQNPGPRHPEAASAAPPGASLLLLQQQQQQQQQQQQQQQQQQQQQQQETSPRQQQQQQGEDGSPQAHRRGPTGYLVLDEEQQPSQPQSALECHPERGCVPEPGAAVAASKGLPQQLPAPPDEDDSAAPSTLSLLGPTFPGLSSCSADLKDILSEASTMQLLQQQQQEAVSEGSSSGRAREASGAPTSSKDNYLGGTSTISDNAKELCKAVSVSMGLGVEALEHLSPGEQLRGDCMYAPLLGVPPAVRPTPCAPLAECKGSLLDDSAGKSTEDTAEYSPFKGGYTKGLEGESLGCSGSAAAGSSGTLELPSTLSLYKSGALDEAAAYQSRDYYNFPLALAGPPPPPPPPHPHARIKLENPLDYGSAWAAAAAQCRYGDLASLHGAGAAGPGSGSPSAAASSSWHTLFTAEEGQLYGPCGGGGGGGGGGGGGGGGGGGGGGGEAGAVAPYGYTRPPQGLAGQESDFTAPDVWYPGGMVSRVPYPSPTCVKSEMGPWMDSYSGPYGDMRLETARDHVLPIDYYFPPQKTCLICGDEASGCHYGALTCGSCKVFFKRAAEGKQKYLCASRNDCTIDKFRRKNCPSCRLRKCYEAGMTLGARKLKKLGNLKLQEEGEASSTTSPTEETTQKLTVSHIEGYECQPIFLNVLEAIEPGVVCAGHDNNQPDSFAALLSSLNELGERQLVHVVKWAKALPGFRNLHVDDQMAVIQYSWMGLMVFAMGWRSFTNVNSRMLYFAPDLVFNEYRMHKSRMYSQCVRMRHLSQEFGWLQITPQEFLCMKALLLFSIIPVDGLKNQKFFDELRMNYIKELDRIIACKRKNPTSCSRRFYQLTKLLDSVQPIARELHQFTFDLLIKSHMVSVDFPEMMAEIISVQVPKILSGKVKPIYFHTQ

Progesterone receptor [1] = biological target: T2, Progesterone receptor (Homo sapiens, UniProt P06401); test: Antagonist activity against progesterone receptor (PR) in an assay using PRE-luciferase plasmid co-transfected CV-1 cells; type: functional, cell-based
T2 sequence (P06401 whole entry): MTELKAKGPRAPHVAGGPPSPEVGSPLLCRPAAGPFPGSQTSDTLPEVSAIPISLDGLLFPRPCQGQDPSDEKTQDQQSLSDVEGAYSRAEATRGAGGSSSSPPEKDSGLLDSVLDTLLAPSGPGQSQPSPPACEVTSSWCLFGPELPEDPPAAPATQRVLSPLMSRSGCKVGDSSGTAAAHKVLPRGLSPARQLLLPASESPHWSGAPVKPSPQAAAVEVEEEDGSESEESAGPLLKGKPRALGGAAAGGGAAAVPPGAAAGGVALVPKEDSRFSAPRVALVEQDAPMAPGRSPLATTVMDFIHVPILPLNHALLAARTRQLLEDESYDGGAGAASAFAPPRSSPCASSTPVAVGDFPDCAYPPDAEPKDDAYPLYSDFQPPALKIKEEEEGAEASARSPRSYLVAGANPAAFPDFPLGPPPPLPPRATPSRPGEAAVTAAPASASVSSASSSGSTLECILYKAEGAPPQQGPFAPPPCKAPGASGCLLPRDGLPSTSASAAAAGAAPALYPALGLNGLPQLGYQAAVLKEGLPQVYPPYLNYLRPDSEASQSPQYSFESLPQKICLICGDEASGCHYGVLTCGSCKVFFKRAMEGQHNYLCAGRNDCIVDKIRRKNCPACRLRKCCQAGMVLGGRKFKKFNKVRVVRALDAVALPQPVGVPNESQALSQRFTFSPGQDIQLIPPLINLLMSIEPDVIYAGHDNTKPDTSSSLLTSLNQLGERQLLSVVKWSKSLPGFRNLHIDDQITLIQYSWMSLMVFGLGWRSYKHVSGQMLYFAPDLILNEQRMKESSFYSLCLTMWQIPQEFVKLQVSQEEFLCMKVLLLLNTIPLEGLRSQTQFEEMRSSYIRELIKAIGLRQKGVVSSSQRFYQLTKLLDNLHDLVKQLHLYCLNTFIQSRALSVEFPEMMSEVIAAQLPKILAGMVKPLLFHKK
Method in brief: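 CV-1 cells cotransfected with hPR and PRE-luciferase plasmids, luciferase read-out; IC50 averaged from at least duplicate determinations.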

Progesterone receptor [2] = biological target: T2, Progesterone receptor; test: Antagonist activity against the Progesterone Receptor (PR); type: functional
Method in brief: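 Antagonism run in CV-1 cells co-transfected with hPR and PRE-luciferase plasmids, with luciferase read-out; IC50 taken as the mean of at least duplicate determinations.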

[3] = biological target: T3, Progesterone receptor (Rattus norvegicus) (UniProt Q63449); test: Inhibitory activity against progesterone receptor (PR) in ovariectomized mature female rat decidualization model; type: functional
T3 sequence (whole entry): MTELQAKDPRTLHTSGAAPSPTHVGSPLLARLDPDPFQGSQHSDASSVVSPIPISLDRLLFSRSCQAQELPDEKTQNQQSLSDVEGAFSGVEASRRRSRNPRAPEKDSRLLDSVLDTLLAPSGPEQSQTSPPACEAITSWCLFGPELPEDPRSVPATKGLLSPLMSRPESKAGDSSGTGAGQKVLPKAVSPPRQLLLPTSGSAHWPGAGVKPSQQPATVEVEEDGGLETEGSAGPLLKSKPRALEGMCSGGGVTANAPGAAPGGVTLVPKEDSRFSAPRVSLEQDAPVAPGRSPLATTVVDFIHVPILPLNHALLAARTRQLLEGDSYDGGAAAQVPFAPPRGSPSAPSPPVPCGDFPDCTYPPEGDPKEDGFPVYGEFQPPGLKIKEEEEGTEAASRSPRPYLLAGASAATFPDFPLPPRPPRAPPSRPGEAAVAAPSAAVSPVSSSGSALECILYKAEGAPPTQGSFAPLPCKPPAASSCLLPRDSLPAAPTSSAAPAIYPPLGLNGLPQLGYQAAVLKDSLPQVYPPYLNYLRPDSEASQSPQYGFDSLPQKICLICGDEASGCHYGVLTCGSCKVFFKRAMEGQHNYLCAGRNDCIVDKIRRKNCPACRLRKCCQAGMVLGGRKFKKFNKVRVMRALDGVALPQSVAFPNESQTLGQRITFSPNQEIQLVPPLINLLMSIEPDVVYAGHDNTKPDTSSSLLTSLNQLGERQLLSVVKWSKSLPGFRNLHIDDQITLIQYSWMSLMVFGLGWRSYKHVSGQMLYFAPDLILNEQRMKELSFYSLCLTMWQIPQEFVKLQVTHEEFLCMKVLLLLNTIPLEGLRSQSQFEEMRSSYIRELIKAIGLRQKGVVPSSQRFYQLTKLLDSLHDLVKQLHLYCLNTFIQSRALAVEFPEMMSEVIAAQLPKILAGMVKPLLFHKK
Method in brief: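 Ovariectomized mature rats dosed orally for 7 days, with progesterone 5.6 mg/kg SC given alongside; vehicle-only controls. Decidual response (D/C) measured 24 h after the final treatment, seven animals per point. ED50 averaged from at least duplicate determinations.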

Structure (SMILES)	IC50 (Androgen receptor)	IC50 (Progesterone receptor [1])	IC50 (Progesterone receptor [2])	ED50 [3]
CC1(C)OC(=O)Nc2ccc(-c3coc(C#N)c3)cc21	129 nM	40.2 nM	40.2 nM	0.9 mg/kg
CC1(C)OC(=O)Nc2ccc(-c3csc(C#N)c3)cc21	280 nM	6.7 nM	6.7 nM	1.7 mg/kg
CC1(C)OC(=O)Nc2ccc(-c3ccc(F)c(Cl)c3)cc21	207 nM			1 mg/kg
CC1(C)OC(=O)Nc2ccc(-c3cc(F)cc(C#N)c3)cc21	1290 nM	15.9 nM	15.9 nM	0.3 mg/kg
